Data from ChEMBL document CHEMBL6083225, “Copper selective 8-aminoquinoline based tetradentate chelators as anticancer agents” (RSC Med Chem, 2024).
Active and inactive are the calls of the source. The rule behind the calls is not given here.

Tests used:
A-375 = assay: Cytotoxicity against human A-375 cells assessed as cell viability incubated for 48 hrs by MTT assay; assay type: functional, cell-based; details: A-375, 48 h
Summary of the method: (§1)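 5000 cells/well preincubated 24 h at 37 °C, 5% CO₂, then exposed to 3.1–100 μM for 48 h; untreated control, 5-FU positive control. MTT at 0.5 mg/mL in FBS-free DMEM for 4 h, formazan dissolved in DMSO, absorbance read at 570 nm. IC50 taken as half-maximal inhibitory concentration; mean ± SD of at least three independent experiments.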

A549 = assay: Cytotoxicity against human A549 cells assessed as cell viability incubated for 48 hrs by MTT assay; assay type: functional, cell-based; details: A549, 48 h
Summary of the method: (§2)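 Cells seeded at 5000/well, held 24 h at 37 °C, 5% CO2, then exposed 48 h to 100, 50, 25, 12.5, 6.3 or 3.1 μM, with an untreated control. Then 0.5 mg mL⁻¹ MTT in FBS-free DMEM for 4 h at 37 °C, formazan dissolved in DMSO and read at 570 nm. IC50 is the mean ± SD of at least three independent experiments; 5-FU served as positive control.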

COLO-829 = assay: Cytotoxicity against human COLO-829 cells assessed as cell viability incubated for 48 hrs by MTT assay; assay type: functional, cell-based; details: COLO-829, 48 h; summary of the method: as §2
HeLa [1] = assay: Cytotoxicity against human HeLa cells assessed as cell viability incubated for 48 hrs by MTT assay; assay type: functional, cell-based; summary of the method: as §1
HepG2 = assay: Cytotoxicity against human HepG2 cells assessed as cell viability incubated for 48 hrs by MTT assay; assay type: functional, cell-based; details: HepG2, 48 h; summary of the method: as §2
[2] = Cytotoxicity against human HaCaT cells assessed as cell viability incubated for 48 hrs by MTT assay; assay type: toxicity, cell-based; summary of the method: as §2
[3] = Selectivity index, ratio of IC50 for cytotoxicity against human HaCaT cells assessed as cell viability to IC50 for cytotoxicity against human A549 cells assessed as cell viability; assay type: toxicity, cell-based; details: HaCaT cells versus A549 cells
Summary of the method: (§3)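 Selectivity index is IC50 in non-cancer HaCaT keratinocytes divided by IC50 in the cancer line. Both IC50 values came from MTT viability after 48 h exposure (5000 cells/well, 3.1–100 μM, absorbance at 570 nm), each a mean of at least three independent experiments.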

[4] = Selectivity index, ratio of IC50 for cytotoxicity against human HaCaT cells assessed as cell viability to IC50 for cytotoxicity against human HeLa cells assessed as cell viability; assay type: toxicity, cell-based; details: HaCaT cells versus HeLa cells, read-out: Ratio IC50; summary of the method: as §3
[5] = Selectivity index, ratio of IC50 for cytotoxicity against human HaCaT cells assessed as cell viability to IC50 for cytotoxicity against human HepG2 cells assessed as cell viability; assay type: toxicity, cell-based; details: HaCaT cells versus HepG2 cells; summary of the method: as §3
HeLa [6] = assay: Antiproliferative activity against human HeLa cells assessed as inhibition of colony formation at 1.5 to 12 uM incubated for 14 days by crystal violet staining based analysis; assay type: functional, cell-based; details: dose 1.5-12 µM, time 14.0 day
Summary of the method: (§4)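 1000 HeLa cells per 3.5 cm dish, treated after attachment with 0, 1.5, 3, 6 or 12 μM for 14 days, medium refreshed every 2 days. Cells were fixed in 100% methanol for 30 min and stained with 0.1% crystal violet for 30 min. Colonies were imaged and counted, normalised to control wells. At least triplicate.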

HeLa [7] = assay: Antiproliferative activity against human HeLa cells assessed as inhibition of colony formation at 12 uM incubated for 14 days by crystal violet staining based analysis; assay type: functional, cell-based; details: time 14.0 day; summary of the method: as §4
HeLa [8] = assay: Anti-migration activity in human HeLa cells assessed as increase in wound width at 14.5 uM incubated 24 hrs by wound-healing assay (reference value: 61%); assay type: functional
HeLa [9] = assay: Anti-migration activity in human HeLa cells assessed as inhibition of cell migration at 14.5 uM incubated 24 hrs by wound-healing assay; assay type: functional; parameters: scale not given: the % may be the effect or the level left
HeLa [10] = assay: Induction of apoptosis in human HeLa cells assessed as viable cells at 3.7 uM incubated for 48 hrs by Annexin V-FITC/PI staining based flow cytometry analysis (reference value: 91.2%); assay type: functional; details: read-out: Activity
HeLa [11] = assay: Induction of apoptosis in human HeLa cells assessed as early apoptotic cells at 3.7 uM incubated for 48 hrs by Annexin V-FITC/PI staining based flow cytometry analysis (reference value: 2.56%); assay type: functional
HeLa [12] = assay: Induction of apoptosis in human HeLa cells assessed as late apoptotic cells at 3.7 uM incubated for 48 hrs by Annexin V-FITC/PI staining based flow cytometry analysis (reference value: 6.10 %); assay type: functional
HeLa [13] = assay: Induction of apoptosis in human HeLa cells assessed as necrotic cells at 3.7 uM incubated for 48 hrs by Annexin V-FITC/PI staining based flow cytometry analysis (reference value: 0.12%); assay type: functional
HeLa [14] = assay: Induction of apoptosis in human HeLa cells assessed as viable cells at 7.3 uM incubated for 48 hrs by Annexin V-FITC/PI staining based flow cytometry analysis (reference value: 91.2%); assay type: functional; details: read-out: Activity
HeLa [15] = assay: Induction of apoptosis in human HeLa cells assessed as early apoptotic cells at 7.3 uM incubated for 48 hrs by Annexin V-FITC/PI staining based flow cytometry analysis (reference value: 2.56%); assay type: functional
HeLa [16] = assay: Induction of apoptosis in human HeLa cells assessed as late apoptotic cells at 7.3 uM incubated for 48 hrs by Annexin V-FITC/PI staining based flow cytometry analysis (reference value: 6.10 %); assay type: functional
HeLa [17] = assay: Induction of apoptosis in human HeLa cells assessed as necrotic cells at 7.3 uM incubated for 48 hrs by Annexin V-FITC/PI staining based flow cytometry analysis (reference value: 0.12%); assay type: functional
HeLa [18] = assay: Induction of apoptosis in human HeLa cells assessed as viable cells at 14.5 uM incubated for 48 hrs by Annexin V-FITC/PI staining based flow cytometry analysis (reference value: 91.2%); assay type: functional; details: read-out: Activity
HeLa [19] = assay: Induction of apoptosis in human HeLa cells assessed as early apoptotic cells at 14.5 uM incubated for 48 hrs by Annexin V-FITC/PI staining based flow cytometry analysis (reference value: 2.56%); assay type: functional
HeLa [20] = assay: Induction of apoptosis in human HeLa cells assessed as late apoptotic cells at 14.5 uM incubated for 48 hrs by Annexin V-FITC/PI staining based flow cytometry analysis (reference value: 6.10 %); assay type: functional
HeLa [21] = assay: Induction of apoptosis in human HeLa cells assessed as necrotic cells at 14.5 uM incubated for 48 hrs by Annexin V-FITC/PI staining based flow cytometry analysis (reference value: 0.12%); assay type: functional
HeLa [22] = assay: Induction of apoptosis in human HeLa cells assessed as necrotic cells incubated for 48 hrs by Annexin V-FITC/PI staining based flow cytometry analysis; assay type: functional, cell-based; details: dose 3.7-14.5 µM
HeLa [23] = assay: Induction of ROS production in human HeLa cells at 3.7 uM incubated for 48 hrs by H2DCFDA dye-based flow cytometry analysis; assay type: functional
Summary of the method: (§5)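 HeLa cells exposed to 0, 3.7, 7.3 or 14.5 μM for 48 h, trypsinised, washed in PBS, then loaded with H₂DCFDA (final 10 μM) at 37 °C for 30 min in the dark. DCF fluorescence (ex 498/em 522 nm) read by flow cytometry and expressed as percent of untreated cells. At least triplicate.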

HeLa [24] = assay: Induction of ROS production in human HeLa cells at 7.3 uM incubated for 48 hrs by H2DCFDA dye-based flow cytometry analysis; assay type: functional; summary of the method: as §5
HeLa [25] = assay: Induction of ROS production in human HeLa cells at 14.5 uM incubated for 48 hrs by H2DCFDA dye-based flow cytometry analysis; assay type: functional; summary of the method: as §5
HeLa [26] = assay: Induction of ROS production in human HeLa cells incubated for 48 hrs by H2DCFDA dye-based flow cytometry analysis; assay type: functional, cell-based; details: dose 3.7-14.5 µM; summary of the method: as §5
Mitochondrial membrane [27] = assay: Induction of mitochondrial membrane potential depolarization in human HeLa cells assessed as decrease in red to green fluorescence intensity ratio at 3.7 to 14.5 uM incubated for 48 hrs by JC-1 staining based flow cytometric analysis; details: dose 3.7-14.5 µM
Summary of the method: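 HeLa cells attached overnight, then treated at 0, 3.7, 7.3 or 14.5 μM for 48 h and stained with JC-1. Red (590 nm) and green (527–529 nm) fluorescence measured by flow cytometry. Red/green ratio expressed as percent of untreated cells; one-way ANOVA, at least triplicate.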

Mitochondrial membrane [28] = assay: Induction of mitochondrial membrane potential depolarization in human HeLa cells assessed as green fluorescence intensity at 3.7 uM incubated for 48 hrs by JC-1 staining based flow cytometric analysis (reference value: 3.28); assay type: cell membranes
Summary of the method: (§6)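 HeLa cells grown in 10 cm dishes and left to attach overnight, then treated 48 h at 0, 3.7, 7.3 or 14.5 μM. Stained with JC-1 per kit instructions. Red (J-aggregate, 590 nm) and green (monomer, 527–529 nm) fluorescence read by flow cytometry. Red/green ratio expressed as % of untreated cells. At least triplicate; one-way ANOVA.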

Mitochondrial membrane [29] = assay: Induction of mitochondrial membrane potential depolarization in human HeLa cells assessed as red fluorescence intensity at 3.7 uM incubated for 48 hrs by JC-1 staining based flow cytometric analysis (reference value: 95.8); assay type: cell membranes; summary of the method: as §6
Mitochondrial membrane [30] = assay: Induction of mitochondrial membrane potential depolarization in human HeLa cells assessed as green fluorescence intensity at 7.3 uM incubated for 48 hrs by JC-1 staining based flow cytometric analysis (reference value: 3.28; assay type: cell membranes; summary of the method: as §6
Mitochondrial membrane [31] = assay: Induction of mitochondrial membrane potential depolarization in human HeLa cells assessed as red fluorescence intensity at 7.3 uM incubated for 48 hrs by JC-1 staining based flow cytometric analysis (reference value: 95.8); assay type: cell membranes; summary of the method: as §6
Mitochondrial membrane [32] = assay: Induction of mitochondrial membrane potential depolarization in human HeLa cells assessed as green fluorescence intensity at 14.5 uM incubated for 48 hrs by JC-1 staining based flow cytometric analysis (reference value: 3.28); assay type: cell membranes; summary of the method: as §6
Mitochondrial membrane [33] = assay: Induction of mitochondrial membrane potential depolarization in human HeLa cells assessed as red fluorescence intensity at 14.5 uM incubated for 48 hrs by JC-1 staining based flow cytometric analysis (reference value: 95.8); assay type: cell membranes; summary of the method: as §6

CN(C)CCNCCc1ccc2c(Cl)cc(Cl)c(N)c2n1.Cl.Cl.Cl
IC50 (A-375): 38.1 µM | IC50 (A549): 16.2 µM | IC50 (COLO-829): 40.2 µM | IC50 (HeLa [1]): 14.5 µM | Activity (HeLa [1]; dose <= 100.0 µM): Dose-dependent-effect | IC50 (HepG2): 16.6 µM | IC50 at 48 h [2]: 41.1 µM | selectivity ratio [3]: 2.5 | selectivity ratio [4]: 2.8 | selectivity ratio [5]: 2.5 | Activity (HeLa [6]): Active | Activity (HeLa [7]): Active | Activity (HeLa [8]): 74% | Activity (HeLa [9]): 33% | viability at 3.7 µM (HeLa [10]): 90.6% | Activity (HeLa [11]): 2.56% | Activity (HeLa [12]): 6.48% | Activity (HeLa [13]): 0.33% | viability at 7.3 µM (HeLa [14]): 85.3% | Activity (HeLa [15]): 6.06% | Activity (HeLa [16]): 8.49% | Activity (HeLa [17]): 0.1% | viability at 14.5 µM (HeLa [18]): 49.3% | Activity (HeLa [19]): 21.6% | Activity (HeLa [20]): 28.9% | Activity (HeLa [21]): 0.15% | Activity (HeLa [22]): Dose-dependent-effect | Activity (HeLa [23]): 125% | Activity (HeLa [24]): 138% | Activity (HeLa [25]): 150% | Activity (HeLa [26]): Dose-dependent-effect | Activity (Mitochondrial membrane [27]): Active | Flu intensity (Mitochondrial membrane [28]): 5.51 | Flu intensity (Mitochondrial membrane [29]): 93.9 | Flu intensity (Mitochondrial membrane [30]): 8.25 | Flu intensity (Mitochondrial membrane [31]): 91.2 | Flu intensity (Mitochondrial membrane [32]): 37.3 | Flu intensity (Mitochondrial membrane [33]): 61.8

O=c1[nH]cc(F)c(=O)[nH]1 [FLUOROURACIL]
IC50 (A549): 72.6 µM | IC50 (COLO-829): 48.7 µM | IC50 (HeLa [1]): 14.5 µM | IC50 (HepG2): 16.6 µM | IC50 at 48 h [2]: 30 µM
